# Screening data: PubChem, several laboratories
# ADAM10 inh – human ADAM10 inhibitors, primary screen, biochemical, QFRET, HTS; Disintegrin and metalloproteinase domain-containing protein 10 (Homo sapiens), O14672; inhibition, % at 7 µM; recombinant ADAM10, EDANS/DABCYL FRET peptide cleavage, 3 h; actives 0.62% (n = 370,000); AID 720582, 2013;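 active = inhibition above a per-campaign cutoff equal to the mean of compounds falling between control-based bounds plus 3 SD, cut at about 20% in these data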;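 note: 0% = DMSO wells while the 100% control is not disclosed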
# Target sequence (O14672 214-748 limits assumed): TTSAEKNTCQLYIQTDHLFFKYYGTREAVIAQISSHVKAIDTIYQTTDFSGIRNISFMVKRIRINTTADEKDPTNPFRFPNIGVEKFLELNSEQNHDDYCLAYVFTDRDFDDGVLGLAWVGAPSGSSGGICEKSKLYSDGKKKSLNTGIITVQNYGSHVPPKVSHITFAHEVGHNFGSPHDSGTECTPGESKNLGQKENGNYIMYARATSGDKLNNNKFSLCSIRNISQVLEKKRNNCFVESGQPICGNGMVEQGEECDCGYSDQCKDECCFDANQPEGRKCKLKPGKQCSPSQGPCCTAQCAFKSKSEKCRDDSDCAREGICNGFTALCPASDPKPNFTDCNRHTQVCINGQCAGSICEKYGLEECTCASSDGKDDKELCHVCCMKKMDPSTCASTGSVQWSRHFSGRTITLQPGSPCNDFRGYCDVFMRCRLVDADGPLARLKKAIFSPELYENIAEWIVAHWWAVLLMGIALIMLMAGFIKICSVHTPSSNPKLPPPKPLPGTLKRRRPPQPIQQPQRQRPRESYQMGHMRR
# ADAM17 inh – ADAM17 inhibitors, primary screen, biochemical, QFRET | actives 0.83% (n = 370,000) | Disintegrin and metalloproteinase domain-containing protein 17 (Homo sapiens), P78536 | inhibition, % at 6.95 µM | recombinant ADAM17, EDANS/DABCYL FRET peptide cleavage;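 active = inhibition above the mean of compounds lying between control limits plus 3 SD, set per campaign, cut at about 8.5% in these data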;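 note: 0% = DMSO-only wells as the low control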
# V-ATPase pH – regulators of yeast V-ATPase proton pumping, primary screen, pHLuorin cytosolic pH fluorescence. S. cerevisiae. response, % at 10 µM. actives 0.37% (n = 350,000). AID 504577, 2011; in the data active = response mostly above about 7.3%, no sharp cut-off; inactive = mostly below about 5.4%; note: actives read high
# Hep lipid drop – inhibitors of hepatocyte lipid droplet formation, primary screen, imaging, high-throughput imaging, BODIPY stain; actives 0.4% (n = 240,000); AML12 mouse hepatocytes, oleate lipid droplets; inhibition, % at 6.5 µM;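 active = lipid droplet intensity inhibited by at least 50%, with more than 500 cells counted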
#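 Assay system: AML12 hepatocytes (mouse) / Also added: 100 µM oleic acid challenge / Times: overnight treatment with compound plus oleate / Detection: high-content imaging of BODIPY-stained droplets and DAPI nuclei / Evaluation: % inhibition of lipid droplet signal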
# MPTP inh – mitochondrial permeability transition pore inhibitors, primary screen, biochemical, isolated mouse mitochondria, absorbance; Ca2+ swelling absorbance, 30 min; inhibition, % at 10 µM; actives 1.4% (n = 360,000); AID 602449, 2012;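 active = inhibition of 50% or more, scaled per plate between neutral and stimulator controls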;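 note: 0% = DMSO wells given calcium and 100% = 1 mM EGTA wells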
# aDG glyco act – activators of alpha-DG glycosylation, primary screen, uHTS, Pro5-aDG cells, AlphaScreen; alpha-DG glycosylation AlphaScreen (IIH6); 0% Pro5, 100% B10-LARGE cell signal; activation, % at 10 µM; actives 0.22% (n = 360,000);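 active = activation of at least 8% versus controls, or a plate z-score of at least 8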;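 note: Pro5 are CHO cells carrying HIG-tagged alpha-DG that lacks glycosylation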
# MPTP counter – fluorescence retest of MPTP screen hits in isolated mitochondria, single concentration; shares compounds with MPTP inh; membrane potential, Rhodamine 123 fluorescence; inhibition, % at 10 µM; actives 78% (n = 5,000); AID 624504, 2012; in the data active = inhibition above about 22%;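 note: 0% = DMSO vehicle and 100% = positive control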
# MPTP abs DR – mitochondrial permeability transition pore inhibitors, dose response, biochemical, absorbance, uHTS hits. shares compounds with MPTP inh. isolated mitochondria swelling. IC50, µM. actives 58% (n = 780). AID 651561, 2012; in the data active = IC50 below about 20 µM
# MPTP cs DR – fluorescent counter-screen in isolated mitochondria, dose response, counter-screen for MPTP inhibitor project, biochemical, fluorescence, uHTS hits | shares compounds with MPTP inh | isolated mitochondria counterscreen, fluorescence read-out | IC50, µM | actives 49% (n = 780) | AID 651564, 2012; in the data active = IC50 below about 80 µM
# * hit, by the source's call; i = inactive; x = no result given. Sampled rows, rich in hits. Any-hit rate of the full collection: about 3.1%.
SMILES,ADAM10 inh,ADAM17 inh,V-ATPase pH,Hep lipid drop,MPTP inh,aDG glyco act,MPTP counter,others
Cc1ccc(S(=O)(=O)N2CCN(CC(=O)N/N=C\c3ccc(Cl)c([N+](=O)[O-])c3)CC2)cc1,2,4,-1,-1,0,0,x,
CCOC(=O)C1(CCCc2ccccc2)CCN(Cc2nccn2CC)CC1,-3,-1,x,2,56*,5,40*,
Clc1ccc2c(N/N=C/c3cccnc3)ccnc2c1,-5,-4,-2,21,-1,1,x,
NC(=S)Nc1cccc(Cl)c1,9,3,2,9,-1,0,x,
CN(C)c1cccc(/C=C2\CC3(OC(=O)C4CCCC4)CCCN2C3)c1 (stereo unspecified),-27,-6,x,x,x,x,x,
O=C(CCCC(=O)N1CCCC1)N1CCCC1,-7,-2,5,x,0,0,x,
COC(=O)c1ccc(NC(=O)c2ccc3nccnc3c2)cc1,15,6,2,15,0,0,x,
CCCCNS(=O)(=O)c1ccc2nc(SCC(=O)Nc3cccc(F)c3)[nH]c2c1,15,8,-1,-10,41,0,x,
CCc1ccc(N2C(=O)C[C@@](C#N)(C(=O)OC)[C@H]2c2ccccc2)cc1,-4,-3,x,x,x,x,x,
Cc1oc(-c2cccc(Cl)c2)nc1CN1CCCC(C(=O)NC(C)c2ccc3c(c2)OCCO3)C1 (stereo unspecified),9,5,-1,x,51*,0,15,MPTP abs DR=12*;MPTP cs DR=20*
Cc1nc2cc(-c3ccsc3-n3c(C)ccc3C)[nH]n2c(=O)c1Cl,-130,-40,-1,11,67*,0,51*,
COC(=O)[C@]1(Cc2ccccc2)NC=C(C(=O)c2ccc(F)cc2)[C@@H]1c1ccccc1,-1,-1,x,x,x,x,x,
Fc1ccc(NC(=S)Nc2ccc(Br)cc2)cc1,12,4,-6,-7,73*,0,93*,
Cc1ccccc1N(C)C(=O)CN1CCN(c2nc(-c3ccccc3)cs2)CC1,4,2,x,x,x,x,x,
CCCn1c(=N)n(CCOc2ccc(OC)cc2)c2ccccc21,7,-1,-3,-8,54*,0,5,MPTP abs DR=8.8*;MPTP cs DR=23*
Fc1ccc(NC(=S)Nc2cccc(Cl)c2)cc1,4,0,-2,-22,86*,1,97*,
O=C(CCc1ccccc1)NC(NC(=S)Nc1ccc(Br)cc1)C(Cl)(Cl)Cl (stereo unspecified),1,-1,-1,10,81*,2,81*,
CCOC(=O)[C@]12CCCC=C1N(Cc1cccc3ccccc13)C(=O)[C@H](CC(=O)NCc1ccccc1)C2,18,8,x,x,0,0,x,
COc1ccc(C2C(C(=O)Nc3cccnc3)=C(C)Nc3nc(-c4cccs4)nn32)cc1 (stereo unspecified),-8,-3,5,-9,-5,0,x,
COc1ccc(Nc2nc(N)nc(CSC(=S)N3CCCCC3)n2)cc1,0,-3,2,13,-1,1,x,
COc1ccc(OC)c(CN2C(=O)c3ccnn3CC2(C)c2nnnn2C2CCCC2)c1 (stereo unspecified),3,2,x,x,x,x,x,
COC(=O)C1(CC2CC(c3cccc(Br)c3)=NO2)CCN(C(=O)OC(C)(C)C)CC1 (stereo unspecified),10,4,3,-16,54*,0,57*,
COc1ccc(-n2c(SCCNCCO)nc3sc4c(c3c2=O)CCCC4)cc1,1,4,0,-19,76*,0,-20,MPTP abs DR=8.3*;MPTP cs DR=>80
O=C(NCCN1C(=O)S/C(=C\c2ccc(Cl)c(Cl)c2)C1=O)C1COc2ccccc2O1 (stereo unspecified),0,-8,0,-24,99*,0,92*,
Cn1c(Cc2cccs2)nnc1SCC(=O)Nc1ccc(OCc2ccccc2)cc1,11,2,x,x,x,x,x,
SMILES,ADAM10 inh,ADAM17 inh,V-ATPase pH,Hep lipid drop,MPTP inh,aDG glyco act,MPTP counter,others
CCCCCCCCNc1ncnc2[nH]ncc12,-2,2,-1,x,71*,4,71*,
O=C(N/N=C/c1cc(Br)ccc1O)c1ccncc1,9,-1,-3,-15,4,0,x,
Oc1ccc(/C=N/Nc2ccnc3cc(Cl)ccc23)c(O)c1,-2,-2,-5,16,58*,0,59*,
CN(Cc1ccccc1)CC(O)COc1ccc(CNCc2ccc(Cl)s2)cc1 (stereo unspecified),5,0,0,10,91*,6.2*,-6,MPTP abs DR=8*;MPTP cs DR=36*
Cc1cc(C)cc(OC[C@@H](O)CN2CCC(C(O)(c3ccccc3)c3ccccc3)CC2)c1,5,4,x,x,x,x,x,
N#Cc1ccc(/C=C2\CC3(OC(=O)c4ccco4)CCCN2C3)cc1 (stereo unspecified),-5,-4,x,x,x,x,x,
C[C@H]1[C@@H](OC(=O)NC2CCC2)CC[C@@]23CCCN2C(=O)CCC[C@@H]13,1,-4,x,x,x,x,x,
CCOC(=O)c1cccc(NS(=O)(=O)c2cnc[nH]2)c1,-9,0,1,0,1,0,x,
C#CCN(C[C@@H]1[C@@H](OC(=O)NC2CCCC2)[C@@H](OC(=O)NC2CCCC2)Cn2c(=O)ccc(=O)n21)S(=O)(=O)c1ccc(C)cc1,3,-1,-3,x,-3,0,x,
Cc1cccc(C(=O)NC(=S)NNC(=O)c2cccs2)c1,6,3,-2,17,54*,0,-12,
Oc1ccc(Cl)cc1-c1cc(C(F)(F)C(F)F)nc(-c2ccccc2)n1,-6,-1,2,5,90*,0,10,MPTP abs DR=8.1*;MPTP cs DR=<2.5*
N#C/C(=C/c1ccc(-c2ccc(S(N)(=O)=O)cc2)o1)C(=O)Nc1ccccc1,-79,-23,-1,-22,4,0,x,
Cc1ccc2sc(N(CCCN(C)C)C(=O)c3ccc(S(=O)(=O)N4CCc5ccccc5C4)cc3)nc2c1C,6,0,-2,x,90*,2,-5,MPTP abs DR=i;MPTP cs DR=>80
CN(C(=S)Nc1ccc(SC(F)F)cc1)c1ccc(O)cc1,4,-2,-3,-12,97*,0,82*,
